Values after ≈ are worked out from the molar mass of the structure shown. Each block holds one molecule with its values, some of them ahead of it.
Tests used:
Assay type in all cases: functional
Klebsiella pneumoniae [1] = experiment: Antibacterial activity against KPC-2 producing Klebsiella pneumoniae isolate 209632 after 18 hrs by CLSI broth microdilution method; details: isolate 209632, 18 h
Escherichia coli [2] = experiment: Antibacterial activity against Escherichia coli isolate 210737 after 18 hrs in presence of BPL by CLSI broth microdilution method; details: isolate 210737, 18 h
Method in brief: (§1)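 CLSI broth microdilution against clinical isolates (ESBL E. coli, KPC-2 MDR K. pneumoniae, IMP-4 MDR P. aeruginosa; five per species). Iron limitation: Mueller-Hinton broth supplemented with 16 mg/liter 2,2'-bipyridyl to complex iron and induce iron uptake systems. Read-out: MIC.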

Pseudomonas aeruginosa [3] = experiment: Antibacterial activity against IMP-4 producing Pseudomonas aeruginosa isolate 208247 after 18 hrs in presence of BPL by CLSI broth microdilution method; details: isolate 208247, 18 h; method in brief: as §1
Escherichia coli [4] = experiment: Antibacterial activity against extended-spectrum beta-lactamase producing Escherichia coli isolate 209285 after 18 hrs in presence of BPL by CLSI broth microdilution method; details: isolate 209285, 18 h; method in brief: as §1
Pseudomonas aeruginosa [5] = experiment: Antibacterial activity against IMP-4 producing Pseudomonas aeruginosa isolate 208247 after 18 hrs by CLSI broth microdilution method; details: isolate 208247, 18 h
Escherichia coli [6] = experiment: Antibacterial activity against extended-spectrum beta-lactamase producing Escherichia coli isolate 208687 after 18 hrs by CLSI broth microdilution method; details: isolate 208687, 18 h
Klebsiella pneumoniae [7] = experiment: Selectivity index, ratio of MIC for against KPC-2 producing Klebsiella pneumoniae isolate 212229 to MIC for against KPC-2 producing Klebsiella pneumoniae isolate 212229 in presence of BPL
Pseudomonas aeruginosa [8] = experiment: Antibacterial activity against IMP-4 producing Pseudomonas aeruginosa isolate 209321 after 18 hrs by CLSI broth microdilution method; details: isolate 209321, 18 h
Pseudomonas aeruginosa [9] = experiment: Antibacterial activity against IMP-4 producing Pseudomonas aeruginosa isolate 209321 after 18 hrs in presence of BPL by CLSI broth microdilution method; details: isolate 209321, 18 h; method in brief: as §1
Pseudomonas aeruginosa [10] = experiment: Antibacterial activity against IMP-4 producing Pseudomonas aeruginosa isolate 212886 after 18 hrs in presence of BPL by CLSI broth microdilution method; details: isolate 212886, 18 h; method in brief: as §1
Pseudomonas aeruginosa [11] = experiment: Antibacterial activity against IMP-4 producing Pseudomonas aeruginosa isolate 212886 after 18 hrs by CLSI broth microdilution method; details: isolate 212886, 18 h
Klebsiella pneumoniae [12] = experiment: Antibacterial activity against KPC-2 producing Klebsiella pneumoniae isolate 209735 after 18 hrs in presence of BPL by CLSI broth microdilution method; details: isolate 209735, 18 h; method in brief: as §1
Escherichia coli [13] = experiment: Antibacterial activity against extended-spectrum beta-lactamase producing Escherichia coli isolate 208687 after 18 hrs in presence of BPL by CLSI broth microdilution method; details: isolate 208687, 18 h; method in brief: as §1
Klebsiella pneumoniae [14] = experiment: Antibacterial activity against KPC-2 producing Klebsiella pneumoniae isolate 209735 after 18 hrs by CLSI broth microdilution method; details: isolate 209735, 18 h
Klebsiella pneumoniae [15] = experiment: Antibacterial activity against KPC-2 producing Klebsiella pneumoniae isolate 212423 after 18 hrs in presence of BPL by CLSI broth microdilution method; details: isolate 212423, 18 h; method in brief: as §1
Escherichia coli [16] = experiment: Antibacterial activity against extended-spectrum beta-lactamase producing Escherichia coli isolate 209285 after 18 hrs by CLSI broth microdilution method; details: isolate 209285, 18 h
Pseudomonas aeruginosa [17] = experiment: Antibacterial activity against IMP-4 producing Pseudomonas aeruginosa isolate 209471 after 18 hrs by CLSI broth microdilution method; details: isolate 209471, 18 h
Klebsiella pneumoniae [18] = experiment: Antibacterial activity against KPC-2 producing Klebsiella pneumoniae isolate 212423 after 18 hrs by CLSI broth microdilution method; details: isolate 212423, 18 h
Escherichia coli [19] = experiment: Selectivity index, ratio of MIC for against extended-spectrum beta-lactamase producing Escherichia coli isolate 208687 to MIC for extended-spectrum beta-lactamase producing Escherichia coli isolate 208687 in presence of BPL
Pseudomonas aeruginosa [20] = experiment: Antibacterial activity against IMP-4 producing Pseudomonas aeruginosa isolate 209471 after 18 hrs in presence of BPL by CLSI broth microdilution method; details: isolate 209471, 18 h; method in brief: as §1
Klebsiella pneumoniae [21] = experiment: Antibacterial activity against KPC-2 producing Klebsiella pneumoniae isolate 212232 after 18 hrs in presence of BPL by CLSI broth microdilution method; details: isolate 212232, 18 h; method in brief: as §1
Klebsiella pneumoniae [22] = experiment: Selectivity index, ratio of MIC for against KPC-2 producing Klebsiella pneumoniae isolate 209632 to MIC for against KPC-2 producing Klebsiella pneumoniae isolate 209632 in presence of BPL
Escherichia coli [23] = experiment: Antibacterial activity against Escherichia coli isolate 210737 after 18 hrs by CLSI broth microdilution method; details: isolate 210737, 18 h
Escherichia coli [24] = experiment: Antibacterial activity against extended-spectrum beta-lactamase producing Escherichia coli isolate 212648 after 18 hrs by CLSI broth microdilution method; details: isolate 212648, 18 h
Pseudomonas aeruginosa [25] = experiment: Antibacterial activity against IMP-4 producing Pseudomonas aeruginosa isolate 207272 after 18 hrs in presence of BPL by CLSI broth microdilution method; details: isolate 207272, 18 h; method in brief: as §1
Escherichia coli [26] = experiment: Selectivity index, ratio of MIC for against extended-spectrum beta-lactamase producing Escherichia coli isolate 212648 to MIC for extended-spectrum beta-lactamase producing Escherichia coli isolate 212648 in presence of BPL
Klebsiella pneumoniae [27] = experiment: Antibacterial activity against KPC-2 producing Klebsiella pneumoniae isolate 209632 after 18 hrs in presence of BPL by CLSI broth microdilution method; details: isolate 209632, 18 h; method in brief: as §1
Klebsiella pneumoniae [28] = experiment: Selectivity index, ratio of MIC for against KPC-2 producing Klebsiella pneumoniae isolate 212423 to MIC for against KPC-2 producing Klebsiella pneumoniae isolate 212423 in presence of BPL
Klebsiella pneumoniae [29] = experiment: Antibacterial activity against KPC-2 producing Klebsiella pneumoniae isolate 212232 after 18 hrs by CLSI broth microdilution method; details: isolate 212232, 18 h
Pseudomonas aeruginosa [30] = experiment: Selectivity index, ratio of MIC for against IMP-4 producing Pseudomonas aeruginosa isolate 209321 to MIC for against IMP-4 producing Pseudomonas aeruginosa isolate 209321 in presence of BPL
Escherichia coli [31] = experiment: Antibacterial activity against extended-spectrum beta-lactamase producing Escherichia coli isolate 106342 after 18 hrs by CLSI broth microdilution method; details: isolate 106342, 18 h
Klebsiella pneumoniae [32] = experiment: Selectivity index, ratio of MIC for against KPC-2 producing Klebsiella pneumoniae isolate 212232 to MIC for against KPC-2 producing Klebsiella pneumoniae isolate 212232 in presence of BPL
Escherichia coli [33] = experiment: Selectivity index, ratio of MIC for against extended-spectrum beta-lactamase producing Escherichia coli isolate 209285 to MIC for extended-spectrum beta-lactamase producing Escherichia coli isolate 209285 in presence of BPL
Escherichia coli [34] = experiment: Antibacterial activity against extended-spectrum beta-lactamase producing Escherichia coli isolate 212648 after 18 hrs in presence of BPL by CLSI broth microdilution method; details: isolate 212648, 18 h; method in brief: as §1
Escherichia coli [35] = experiment: Antibacterial activity against extended-spectrum beta-lactamase producing Escherichia coli isolate 106342 after 18 hrs in presence of BPL by CLSI broth microdilution method; details: isolate 106342, 18 h; method in brief: as §1
Pseudomonas aeruginosa [36] = experiment: Antibacterial activity against IMP-4 producing Pseudomonas aeruginosa isolate 207272 after 18 hrs by CLSI broth microdilution method; details: isolate 207272, 18 h
Escherichia coli [37] = experiment: Selectivity index, ratio of MIC for against extended-spectrum beta-lactamase producing Escherichia coli isolate 106342 to MIC for extended-spectrum beta-lactamase producing Escherichia coli isolate 106342 in presence of BPL
Klebsiella pneumoniae [38] = experiment: Antibacterial activity against KPC-2 producing Klebsiella pneumoniae isolate 212229 after 18 hrs in presence of BPL by CLSI broth microdilution method; details: isolate 212229, 18 h; method in brief: as §1
Klebsiella pneumoniae [39] = experiment: Selectivity index, ratio of MIC for against KPC-2 producing Klebsiella pneumoniae isolate 209735 to MIC for against KPC-2 producing Klebsiella pneumoniae isolate 209735 in presence of BPL
Klebsiella pneumoniae [40] = experiment: Antibacterial activity against KPC-2 producing Klebsiella pneumoniae isolate 212229 after 18 hrs by CLSI broth microdilution method; details: isolate 212229, 18 h
Escherichia coli [41] = experiment: Selectivity index, ratio of MIC for against Escherichia coli isolate 210737 to MIC for Escherichia coli isolate 210737 in presence of BPL
Pseudomonas aeruginosa [42] = experiment: Selectivity index, ratio of MIC for against IMP-4 producing Pseudomonas aeruginosa isolate 209471 to MIC for against IMP-4 producing Pseudomonas aeruginosa isolate 209471 in presence of BPL
Pseudomonas aeruginosa [43] = experiment: Selectivity index, ratio of MIC for against IMP-4 producing Pseudomonas aeruginosa isolate 207272 to MIC for against IMP-4 producing Pseudomonas aeruginosa isolate 207272 in presence of BPL

MIC (Klebsiella pneumoniae [1]): 8 µg/mL (≈ 13.7 µM)
MIC (Escherichia coli [2]): 8 µg/mL
MIC (Pseudomonas aeruginosa [3]): 64 µg/mL
MIC (Escherichia coli [4]): 8 µg/mL
MIC (Pseudomonas aeruginosa [5]): > 64 µg/mL
MIC (Escherichia coli [6]): 32 µg/mL (≈ 54.7 µM)
MIC (Pseudomonas aeruginosa [8]): 64 µg/mL (≈ 109 µM)
MIC (Pseudomonas aeruginosa [9]): 64 µg/mL
MIC (Pseudomonas aeruginosa [10]): > 64 µg/mL
MIC (Pseudomonas aeruginosa [11]): > 64 µg/mL
MIC (Klebsiella pneumoniae [12]): 4 µg/mL
MIC (Escherichia coli [13]): 4 µg/mL
MIC (Klebsiella pneumoniae [14]): 16 µg/mL (≈ 27.4 µM)
MIC (Klebsiella pneumoniae [15]): 4 µg/mL
MIC (Escherichia coli [16]): 64 µg/mL (≈ 109 µM)
MIC (Pseudomonas aeruginosa [17]): > 64 µg/mL
MIC (Klebsiella pneumoniae [18]): 8 µg/mL (≈ 13.7 µM)
MIC (Pseudomonas aeruginosa [20]): > 64 µg/mL
MIC (Klebsiella pneumoniae [21]): 1 µg/mL
MIC (Escherichia coli [23]): 16 µg/mL (≈ 27.4 µM)
MIC (Escherichia coli [24]): > 64 µg/mL
MIC (Pseudomonas aeruginosa [25]): > 64 µg/mL
MIC (Klebsiella pneumoniae [27]): 4 µg/mL
MIC (Klebsiella pneumoniae [29]): 16 µg/mL (≈ 27.4 µM)
MIC (Escherichia coli [31]): 32 µg/mL (≈ 54.7 µM)
MIC (Escherichia coli [34]): > 64 µg/mL
MIC (Escherichia coli [35]): 16 µg/mL
MIC (Pseudomonas aeruginosa [36]): > 64 µg/mL
MIC (Klebsiella pneumoniae [38]): 4 µg/mL
MIC (Klebsiella pneumoniae [40]): 8 µg/mL (≈ 13.7 µM)
SMILES: CC(C)C(O/N=C(\C(=O)NC1C(=O)N(S(=O)(=O)O)C12CCCCC2)c1csc(N)n1)c1cc(=O)c(O)cn1O (centres undefined)
Selectivity Index (Klebsiella pneumoniae [7]): 2
Selectivity Index (Escherichia coli [19]): 8
Selectivity Index (Klebsiella pneumoniae [22]): 2
Selectivity Index (Escherichia coli [26]): 2 - 8
Selectivity Index (Klebsiella pneumoniae [28]): 2
Selectivity Index (Pseudomonas aeruginosa [30]): 1
Selectivity Index (Klebsiella pneumoniae [32]): 16
Selectivity Index (Escherichia coli [33]): 8
Selectivity Index (Escherichia coli [37]): 2
Selectivity Index (Klebsiella pneumoniae [39]): 4
Selectivity Index (Escherichia coli [41]): 2

MIC (Klebsiella pneumoniae [1]): > 64 µg/mL
MIC (Escherichia coli [2]): 1 µg/mL
MIC (Pseudomonas aeruginosa [3]): > 64 µg/mL
MIC (Escherichia coli [4]): 0.5 µg/mL
MIC (Pseudomonas aeruginosa [5]): > 64 µg/mL
MIC (Escherichia coli [6]): 2 µg/mL (≈ 3.25 µM)
MIC (Pseudomonas aeruginosa [8]): 32 µg/mL (≈ 52.1 µM)
MIC (Pseudomonas aeruginosa [9]): 32 µg/mL
MIC (Pseudomonas aeruginosa [10]): > 64 µg/mL
MIC (Pseudomonas aeruginosa [11]): > 64 µg/mL
MIC (Klebsiella pneumoniae [12]): > 64 µg/mL
MIC (Escherichia coli [13]): 1 µg/mL
MIC (Klebsiella pneumoniae [14]): > 64 µg/mL
MIC (Klebsiella pneumoniae [15]): 2 µg/mL
MIC (Escherichia coli [16]): 2 µg/mL (≈ 3.25 µM)
MIC (Pseudomonas aeruginosa [17]): 64 µg/mL (≈ 104 µM)
MIC (Klebsiella pneumoniae [18]): 4 µg/mL (≈ 6.51 µM)
MIC (Pseudomonas aeruginosa [20]): 64 µg/mL
MIC (Klebsiella pneumoniae [21]): 0.5 µg/mL
MIC (Escherichia coli [23]): 1 µg/mL (≈ 1.63 µM)
MIC (Escherichia coli [24]): 2 µg/mL (≈ 3.25 µM)
MIC (Pseudomonas aeruginosa [25]): 64 µg/mL
MIC (Klebsiella pneumoniae [27]): > 64 µg/mL
MIC (Klebsiella pneumoniae [29]): 4 µg/mL (≈ 6.51 µM)
MIC (Escherichia coli [31]): 2 µg/mL (≈ 3.25 µM)
MIC (Escherichia coli [34]): 0.5 µg/mL
MIC (Escherichia coli [35]): 1 µg/mL
MIC (Pseudomonas aeruginosa [36]): 64 µg/mL (≈ 104 µM)
MIC (Klebsiella pneumoniae [38]): 2 µg/mL
MIC (Klebsiella pneumoniae [40]): 2 µg/mL (≈ 3.25 µM)
SMILES: CC(C)C(O/N=C(\C(=O)N[C@@H]1C(=O)N(S(=O)(=O)O)[C@@H]1CN1CCNCC1)c1csc(N)n1)c1cc(=O)c(O)cn1O (some centres undefined)
Selectivity Index (Klebsiella pneumoniae [7]): 1
Selectivity Index (Escherichia coli [19]): 2
Selectivity Index (Klebsiella pneumoniae [22]): 1 - 8
Selectivity Index (Escherichia coli [26]): 4
Selectivity Index (Pseudomonas aeruginosa [42]): 1
Selectivity Index (Klebsiella pneumoniae [28]): 2
Selectivity Index (Pseudomonas aeruginosa [30]): 1
Selectivity Index (Klebsiella pneumoniae [32]): 8
Selectivity Index (Escherichia coli [33]): 4
Selectivity Index (Escherichia coli [37]): 2
Selectivity Index (Klebsiella pneumoniae [39]): 1 - 8
Selectivity Index (Escherichia coli [41]): 1
Selectivity Index (Pseudomonas aeruginosa [43]): 1

— ChEMBL document CHEMBL4152188, “Design, synthesis and biological evaluation of C(4) substituted monobactams as antibacterial agents against multidrug-resistant Gram-negative bacteria” (Eur J Med Chem, 2018)
